From PubChem
Hits are enriched below; roughly 3.9% of the tested compounds scored in any of these assays.
OX1R antag-1: antagonists of human orexin 1 receptor (OX1R) | O43613 | OX1R-expressing cells, FRET antagonist read-out | inhibition, % at 6.6 µM | 330,000 tested, 1.8% active; in the data active = inhibition mostly above about 38%, no sharp cut-off; inactive = mostly below about 40%;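 also: 0% = agonist challenge alone and 100% = reference antagonist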
TAAR1 agonist: human TAAR1 agonism | 360,000 tested, 0.99% active | CHO RD-HGA16 TAAR1, Fluo-8 calcium fluorescence; vehicle wells 0%, saturating PEA agonist 100% | activation, % at 3 µM | AID 624467 | Q96RJ0;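 active = activation above the mean activation of all test compounds in the run plus 3 SD, cut at about 38% in these data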
Target sequence (Q96RJ0 whole entry, looked up): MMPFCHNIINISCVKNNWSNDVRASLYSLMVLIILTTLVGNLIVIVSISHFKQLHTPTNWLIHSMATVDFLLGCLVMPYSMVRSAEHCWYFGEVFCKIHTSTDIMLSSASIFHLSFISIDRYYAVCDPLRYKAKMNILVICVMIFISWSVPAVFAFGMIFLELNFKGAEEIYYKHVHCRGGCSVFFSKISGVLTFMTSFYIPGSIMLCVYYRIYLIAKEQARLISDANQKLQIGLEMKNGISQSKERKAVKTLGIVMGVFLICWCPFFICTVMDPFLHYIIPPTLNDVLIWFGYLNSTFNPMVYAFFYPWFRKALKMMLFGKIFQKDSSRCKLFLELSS
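System: CHO RD-HGA16 cells carrying human TAAR1 plus Gα16; Incubation: 17-24 h seeding, 75 min 37 °C dye, 30 min RT; Measured by: Fluo-8 fluorescence, 5 s baseline then 140 s kinetic read; Control set: DMSO and PEA EC100; Replication: single well for each compound.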
OX1R antag-2: blocks the human orexin 1 receptor | 330,000 tested, 0.43% active | inhibition, % at 5 µM | CHO/OX1R cells, Fluo-8 calcium fluorescence, orexin A | AID 434989;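 active = inhibition above its plate's threshold, mean inhibition of all tested compounds on the plate plus 3 SD, cut at about 37% in these data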;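 also: 0% = orexin A challenge wells and 100% = SB-334867-A antagonist wells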
TAAR1 antag: human TAAR1 antagonism. CHO RD-HGA16 TAAR1, Fluo-8 calcium fluorescence, antagonist. AID 624466. inhibition, % at 3 µM. Q96RJ0. 360,000 tested, 1.5% active;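 active = inhibition above a per-plate cutoff, the mean inhibition of test compounds on that plate plus 3 SD, cut at about 49% in these data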;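 also: 0% = DMSO plus EC80 beta-PEA response and 100% = DMSO alone without agonist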
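Test system: RD-HGA16 CHO cells with stable hTAAR1 and Gα16 / Probe or stimulus: EC80 β-phenethylamine stimulus / Times: seeding 17-24 h prior, 75-min 37 °C, 30-min RT dye loading / Detection: Fluo-8 calcium-sensitive fluorescence / Read-out basis: % inhibition scaled between DMSO and EC80 PEA controls / Repeats: singlicate, one well per test compound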
CHO parental Ca: signal in parental CHO cells, OX1R antagonist counter-screen; parental CHO-K1, ATP-induced calcium, Fluo-8 fluorescence; inhibition, % at 5.6 µM; 330,000 tested, 0.63% active; AID 463079;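 active = inhibition above that plate's mean sample inhibition plus 3 SD, cut at about 26% in these data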;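 also: 0% = ATP-challenged DMSO wells and 100% = DMSO wells without ATP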
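test system = CHO parental line | reagent = ATP stimulus | measured by = intracellular calcium via Fluo-8 no-wash fluorescent dye | control set = ATP and no-ATP DMSO wells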
An asterisk follows results filed as active; nt = no result given.

SMILES	OX1R antag-1	TAAR1 agonist	OX1R antag-2	TAAR1 antag	CHO parental Ca
O=C(CNC(=O)c1cccs1)N=Nc1c(O)[nH]c2ccc([N+](=O)[O-])cc12	41*	6	-10	-18	-8
Cc1ccc(-n2nnnc2CNC(=O)c2ccc([N+](=O)[O-])o2)cc1C	29	0	8	7	2
CCCN(C(=O)COC(=O)CSc1ccc(C(N)=O)cc1[N+](=O)[O-])C1CCS(=O)(=O)C1 (centres undefined)	nt	2	nt	-24	nt
COc1cc(/C=C/C(=O)OCC(=O)c2ccc(OC(F)F)cc2)ccc1O	24	30	27	61*	9
Clc1cccc(CNc2ccn3nc(-c4cccc(Cl)c4)cc3n2)c1	nt	6	nt	3	nt
COc1cc(NC(=O)C2CCCN(S(=O)(=O)c3cccc4nsnc34)C2)cc(OC)c1 (centres undefined)	48*	9	-9	18	-5
COc1ccc(CCn2c(=N)c(C(=O)NCC3CCCO3)cc3c(=O)n4ccccc4nc32)cc1 (centres undefined)	58*	1	-14	-18	-17
NC(=O)c1ccc(C(=O)c2ccc([N+](=O)[O-])cc2)cc1	70*	3	-4	-7	-11
CC(=O)Nc1nonc1NC(C)=O	3	4	1	9	-11
COc1ccccc1CNC(=O)C1CCCN(S(=O)(=O)c2cccc3nsnc23)C1 (centres undefined)	28	1	-16	-6	-24
CCc1ccc[n+](-c2[nH]c(=O)sc2/C=N/N=C(\[O-])c2ccncc2)c1	40*	0	-14	0	-7
CN1C(C(=O)NCc2cccc(C(F)(F)F)c2)CC2Cn3c(nc4cc(Cl)c(Cl)cc43)C21 (centres undefined)	14	5	-24	16	-15
CCN(CC)C(=O)c1ccc2nc3ccccc3nc2c1	65*	5	-15	-4	-6
Cc1cccc(NC(=S)NC(=O)CCc2ccccc2)c1C	16	13	-28	32	-23
Cc1ccc(S(=O)(=O)N2CCCCC2CCNC(=O)C(=O)NCc2ccncc2)cc1 (centres undefined)	6	2	-34	-15	-37
CC(=O)N1CCc2c(sc(NC(=O)C3CCCN3S(=O)(=O)c3cccs3)c2C(N)=O)C1 (centres undefined)	39*	2	-5	-4	-14
O=[N+]([O-])c1ccc(Sc2nccn2Cc2ccccc2)c([N+](=O)[O-])c1	38*	2	-33	-18	-15
CCCCNc1c(-c2ccc(-c3ccc(C(C)=O)cc3)c(OC)c2)nc2cc(C)ccn12	23	3	24	56*	15
Cc1ccc(NC(=O)c2ccc(CSc3nnc(C)s3)cc2)cc1	10	18	-1	24	40*
Cc1c(NC(=O)c2ccc(=O)oc2)c(=O)n(-c2ccccc2)n1C	76*	1	-11	9	-5
OC(COc1ccc(Cl)cc1)CN1CCN(c2ccccc2)CC1 (centres undefined)	6	4	-30	-5	-13
COc1cccc(N2CCN(C(=O)c3ccc(OC)c(S(=O)(=O)NC4CC4)c3)CC2)c1	nt	2	nt	-1	nt
Cc1cc(NC(=O)Cn2nc(-c3cccs3)ccc2=O)cc(C)c1Br	14	0	-16	-2	-9
NC(Cc1ccc(Cl)cc1)c1csc(Nc2ccc(C(F)(F)F)cn2)n1 (centres undefined)	nt	45*	nt	33	nt
COc1cccc(CNc2ccc3[nH]c(=O)[nH]c3c2)c1OCc1ccc(F)cc1	nt	7	nt	50*	nt
SMILES	OX1R antag-1	TAAR1 agonist	OX1R antag-2	TAAR1 antag	CHO parental Ca
COc1cc2c(cc1OC)CN(c1ccc3ccccc3n1)CC2	73*	-1	-10	2	-15
CCOC(=O)CN1C(=O)S/C(=C/C=C/c2ccc(N(C)C)cc2)C1=O	18	45*	55*	30	32*
O=C(CCNS(=O)(=O)c1cccc2nsnc12)NCc1ccccc1	77*	4	-16	-27	-1
CCc1ccc(-c2nc(CSCC(=O)N3CCN(c4ncccn4)CC3)c(C)o2)cc1	42*	2	-14	45	14
O=C(Nc1ncn[nH]1)c1ccc([N+](=O)[O-])cc1[N+](=O)[O-]	53*	0	-10	-6	-12
CCOc1ccccc1NC(=O)C1CCN(c2ccc(S(=O)(=O)N3CCCC3)cc2)CC1	14	4	-17	9	-15
COc1ccccc1OCC(=O)Nc1ccc(CSc2ccccc2)cc1C	21	-1	-15	23	30*
CCCN(S(=O)(=O)c1ccccc1F)S(=O)(=O)c1ccccc1Br	68*	-2	14	-4	-10
O=C(N[C@@H](Cc1cccnc1)C(=O)N1CCC[C@H]1C(=O)NC1CCCC1)C1CC1	nt	3	nt	3	nt
COC(=O)c1cc2c(c3c4ccccc4n(S(=O)(=O)c4ccc(C)cc4)c13)C(=O)N(CC(C)C)C2	nt	-2	nt	-45	nt
Cc1cc(NC(=O)CCC(=O)N(Cc2ccco2)C(C(=O)NC2CCCC2)c2ccc(F)cc2)no1 (centres undefined)	47*	-2	-18	4	-26
O=[N+]([O-])c1cnc(Sc2ccncn2)s1	72*	3	18	-20	24
COc1ccc(C#Cc2ccc3c(c2)O[C@@H](CN(C)C(=O)Nc2cccc(OC)c2)[C@H](C)CN([C@@H](C)CO)S3(=O)=O)cc1	nt	6	nt	24	nt
CSc1ccc(S(=O)(=O)NCC(=O)OCC(=O)NCC2CCCO2)cc1[N+](=O)[O-] (centres undefined)	56*	0	3	1	-13
CCn1c(/C=C/c2ccccc2)nc2ccccc21	48*	12	-11	11	-29
OC[C@@H]1CN(Cc2ccc3c(c2)OCO3)C[C@H](n2cnc3c(N4CCN(c5ccccc5)CC4)ncnc32)O1	nt	12	nt	55*	nt
OC[C@@H]1CN(Cc2cccs2)C[C@H](n2cnc3c(NCc4ccco4)ncnc32)O1	nt	1	nt	-8	nt
CCN(CC)S(=O)(=O)c1ccc(O)c(NC(=O)c2cc(-c3cc(OC)c(OC)c(OC)c3)nc3ccccc23)c1	68*	nt	9	nt	5
CCCCN1CC(COCc2ccccc2)Oc2cccc(Oc3ccc(F)cc3OC)c2S1(=O)=O (centres undefined)	nt	3	nt	-29	nt
C[C@@H](NC(=O)[C@@H]1CCCN1C(=O)[C@@H]1CCCN1C(=O)c1cccc(Cl)c1)c1ccccc1	nt	2	nt	-14	nt
COc1ccc(NC(=O)COC(=O)CCNC(=O)c2ccco2)cc1Cl	3	43*	-7	12	-5
Cc1cc(C)cc(NS(=O)(=O)c2ccc3[nH]cc(C(=O)N4CCc5ccccc54)c(=O)c3c2)c1	64	0	19	12	-6
Cc1ccc(Cc2c(-c3cccc(Cl)c3)nc3c(C)cc(Br)cn23)cc1	nt	-1	nt	-12	nt
